Laboratory results taken from ChEMBL document CHEMBL5696444 (Nat Commun, 2017).
The source made the active and inactive calls. The calls are words filed in the database; no cut-off is given here.

Columns and labels:
[1] = molecular target: Dual specificity protein kinase CLK2 (Homo sapiens, UniProt P49760); test: Inhibition of N-terminal FLAG-tagged human CLK2 using ULight MBP peptide as substrate incubated for 10 mins in presence of ATP incubated for 45 mins by LANCE Ultra kinase assay
[2] = molecular target: Dual specificity protein kinase CLK1 (Homo sapiens) (UniProt P49759); test: Inhibition of CLK (unknown origin) in human HCT-116 cells assessed as phospho SR level at 10 uM incubated for 6 hrs by immunoblot analysis; format: cell-based
Procedure, shortened: (§1)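 HCT116 cells were exposed to compound for 3 or 6 h, then lysed in 1× SDS sample buffer (0.16% SDS, Tris-HCl pH 6.8) and boiled 5 min. Lysates were run on 5–15% or 4–12% gradient gels and transferred to nitrocellulose or PVDF. Membranes were blocked in 5% milk or 3% BSA/TBS-T and probed overnight at 4 °C with anti-SR protein (16H3) or anti-phospho-SR (1H4, 1/1000), with GAPDH as loading control.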

[3] = molecular target: Dual specificity protein kinase CLK1 (Homo sapiens) (UniProt P49759); test: Inhibition of CLK (unknown origin) in human HCT-116 cells assessed as SRSF1 level at 10 uM incubated for 6 hrs by immunoblot analysis; format: cell-based; procedure, shortened: as §1
HCT-116 = test: Cytotoxicity against human HCT-116 cells assessed as inhibition of cell viability incubated for > 24 hrs; format: functional
[4] = molecular target: Dual specificity protein kinase CLK1 (Homo sapiens) (UniProt P49759); test: Inhibition of CLK (unknown origin) in human HCT-116 cells assessed as SRSF6 level at 10 uM incubated for 6 hrs by immunoblot analysis; format: cell-based; procedure, shortened: as §1
[5] = molecular target: Dual specificity protein kinase CLK1 (Homo sapiens) (UniProt P49759); test: Inhibition of CLK (unknown origin) in human HCT-116 cells assessed as SRSF4 level at 10 uM incubated for 6 hrs by immunoblot analysis; format: cell-based; procedure, shortened: as §1

Chain of Dual specificity protein kinase CLK1 (Homo sapiens) (P49759 whole entry, looked up): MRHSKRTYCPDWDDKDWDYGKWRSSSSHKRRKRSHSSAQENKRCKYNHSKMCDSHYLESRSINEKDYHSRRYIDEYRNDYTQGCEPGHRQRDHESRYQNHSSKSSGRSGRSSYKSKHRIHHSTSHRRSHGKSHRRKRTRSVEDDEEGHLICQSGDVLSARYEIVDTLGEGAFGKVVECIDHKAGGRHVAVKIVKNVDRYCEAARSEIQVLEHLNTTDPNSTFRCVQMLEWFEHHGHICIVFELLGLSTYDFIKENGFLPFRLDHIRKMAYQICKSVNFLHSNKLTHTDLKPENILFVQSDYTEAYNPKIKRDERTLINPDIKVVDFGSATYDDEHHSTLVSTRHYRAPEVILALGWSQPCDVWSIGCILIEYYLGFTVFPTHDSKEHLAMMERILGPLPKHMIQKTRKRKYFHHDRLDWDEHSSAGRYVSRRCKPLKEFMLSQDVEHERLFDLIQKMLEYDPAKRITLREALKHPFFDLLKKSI
Chain of Dual specificity protein kinase CLK2 (P49760 whole entry): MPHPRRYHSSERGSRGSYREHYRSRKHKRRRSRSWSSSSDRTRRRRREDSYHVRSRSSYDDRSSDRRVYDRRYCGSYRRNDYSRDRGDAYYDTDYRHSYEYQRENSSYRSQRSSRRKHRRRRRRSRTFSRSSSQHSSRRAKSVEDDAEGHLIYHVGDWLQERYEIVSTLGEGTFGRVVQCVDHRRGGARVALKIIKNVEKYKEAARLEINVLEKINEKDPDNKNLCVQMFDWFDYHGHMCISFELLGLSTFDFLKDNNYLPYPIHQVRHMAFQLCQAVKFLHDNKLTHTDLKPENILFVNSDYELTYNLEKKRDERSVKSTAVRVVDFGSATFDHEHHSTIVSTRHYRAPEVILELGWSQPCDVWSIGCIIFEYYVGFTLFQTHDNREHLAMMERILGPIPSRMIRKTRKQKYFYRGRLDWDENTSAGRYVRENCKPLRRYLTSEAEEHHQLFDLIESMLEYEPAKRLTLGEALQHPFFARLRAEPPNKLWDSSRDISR

CC(C)(CCc1nn[nH]n1)c1ccc(C(=O)Nc2cn3cc(-c4ccncc4)ccc3n2)cc1
IC50 [1]: 50 nM

CCN1CCN(C(=O)C(C)(C)c2ccc(C(=O)Nc3cn4cc(-c5ccncc5)ccc4n3)cc2)CC1
IC50 [1]: 15 nM

CCOC(=O)c1c(/C(C#N)=C\N)c2ccc(Cl)c(Cl)c2n1C
inhibition [2]: Active
inhibition [3]: Active
GI (HCT-116): >50 µM
inhibition [4]: Active
inhibition [5]: Active

CC(C)(CCc1nn[nH]n1)c1ccc(C(=O)Nc2cn3cc(C(F)(F)F)ccc3n2)cc1
IC50 [1]: 360 nM

CC(C)(C(=O)N1CCNCC1)c1ccc(C(=O)Nc2cn3cc(-c4ccncc4)ccc3n2)cc1
IC50 [1]: 150 nM
